# Source: BindingDB's records for doi:10.1021/np800692t (Chinese Academy of Sciences, 2010)
# Target: Signal transducer and activator of transcription 3 (Homo sapiens, UniProt P40763)
# Assay: Inhibition of STAT3 by Western blotting
# Procedure, shortened: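 Phosphotyrosine Stat3 levels in treated cells, tested up to 10 µM. Cells washed in ice-cold PBS, lysed in SDS sample buffer, equal protein run on SDS-PAGE and transferred to PVDF. Blots blocked in 5% nonfat milk/TBST, then phospho-Stat3 and β-tubulin antibodies at 4 °C overnight, secondary 2 h room temperature, ECL detection. IC50 derived.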
# Chain of Signal transducer and activator of transcription 3 (P40763 whole entry): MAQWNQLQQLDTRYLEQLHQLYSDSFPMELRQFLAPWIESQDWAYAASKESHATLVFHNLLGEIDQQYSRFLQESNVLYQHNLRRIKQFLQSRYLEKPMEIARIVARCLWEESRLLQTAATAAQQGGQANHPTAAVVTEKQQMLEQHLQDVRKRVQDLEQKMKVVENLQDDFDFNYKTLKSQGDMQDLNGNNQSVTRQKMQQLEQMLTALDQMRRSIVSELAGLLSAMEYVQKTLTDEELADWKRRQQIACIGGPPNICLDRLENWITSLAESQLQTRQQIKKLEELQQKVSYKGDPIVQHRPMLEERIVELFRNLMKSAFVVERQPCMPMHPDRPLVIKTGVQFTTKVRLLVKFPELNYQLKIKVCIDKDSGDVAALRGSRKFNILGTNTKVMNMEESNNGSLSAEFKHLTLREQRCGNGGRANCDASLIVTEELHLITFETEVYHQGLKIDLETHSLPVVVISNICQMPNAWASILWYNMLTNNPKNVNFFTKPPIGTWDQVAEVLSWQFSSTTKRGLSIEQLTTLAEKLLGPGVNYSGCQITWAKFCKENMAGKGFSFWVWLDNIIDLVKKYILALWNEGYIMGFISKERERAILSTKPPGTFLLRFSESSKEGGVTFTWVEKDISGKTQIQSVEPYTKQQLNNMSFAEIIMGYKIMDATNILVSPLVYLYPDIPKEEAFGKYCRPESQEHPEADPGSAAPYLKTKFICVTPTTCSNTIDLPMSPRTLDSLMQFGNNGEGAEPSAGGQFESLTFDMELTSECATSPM
smiles,measurement,value
CC(=O)OC(C)(C)/C=C/C(=O)[C@](C)(O)[C@H]1[C@H](O)C[C@@]2(C)[C@@H]3CC=C4[C@H](C[C@H](O)C(=O)C4(C)C)[C@]3(C)C(=O)C[C@]12C [CUCURBITACIN B],IC50,3000 nM
